M5 antag: antagonists of human muscarinic M5 receptor (CHRM5); P08912; CHO-hM5 cells, Fluo-8 calcium fluorescence, ACh EC80; inhibition, % at 3 µM; hit rate 0.59% among 360,000; AID 624040;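 active means inhibition above a per-plate cutoff, the mean of that plate's test compounds plus 3 SD, cut at about 27% in these data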;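 further: 0% = acetylcholine EC80 with DMSO and 100% = DMSO without agonist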
Target sequence (P08912 whole entry, looked up): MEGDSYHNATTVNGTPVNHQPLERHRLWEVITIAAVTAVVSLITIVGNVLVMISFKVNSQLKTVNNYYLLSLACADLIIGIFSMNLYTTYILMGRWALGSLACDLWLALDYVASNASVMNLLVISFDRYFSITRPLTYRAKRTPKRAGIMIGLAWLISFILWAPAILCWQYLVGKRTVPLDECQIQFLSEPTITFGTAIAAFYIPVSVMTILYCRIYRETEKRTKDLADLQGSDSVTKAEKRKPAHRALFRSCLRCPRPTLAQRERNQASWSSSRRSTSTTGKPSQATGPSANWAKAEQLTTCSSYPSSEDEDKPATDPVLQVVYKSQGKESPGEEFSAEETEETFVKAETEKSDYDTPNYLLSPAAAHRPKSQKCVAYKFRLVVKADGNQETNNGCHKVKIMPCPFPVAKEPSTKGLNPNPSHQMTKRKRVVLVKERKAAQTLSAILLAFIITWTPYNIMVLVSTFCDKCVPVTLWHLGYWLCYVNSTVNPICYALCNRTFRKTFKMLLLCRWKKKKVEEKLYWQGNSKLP
M5 PAM: CHRM5 positive allosteric modulation; CHO-K1 hM5, Fluo-8 calcium, ACh EC20 PAM; 0% = ACh EC20, 100% = ACh EC100; activation, % at 3 µM; hit rate 0.3% among 360,000; AID 624038;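 active means activation above the run cutoff, the mean activation of all test compounds plus 3 SD, cut at about 18% in these data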
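System – CHO-K1 hM5 cells · Compound – 3 µM, single dose · Incubation – compound preincubation 140 s before EC20 acetylcholine addition · Technique – Fluo-8 calcium fluorescence · Measure – Max/basal fluorescence ratio as % of EC20–EC100 ACh window · Benchmarks – low control EC20 acetylcholine (0%), high control EC100 acetylcholine (100%) · Replication – singlicate, one well per test compound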
M5 ag: agonists of human muscarinic M5 receptor (CHRM5); CHO-K1 hM5 cells, Fluo-8 calcium fluorescence; 0% DMSO wells, 100% maximal acetylcholine response; activation, % at 3 µM; hit rate 0.19% among 360,000; AID 624037;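 active means activation above the run's mean over test compounds plus 3 SD, cut at about 23% in these data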;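 further: signal is peak over basal fluorescence ratio across the kinetic read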
CHRM4 PAM: CHRM4 positive allosteric modulation | AID 624126 | activation, % at 3 µM | P08173 | CHO-K1 hM4/Gqi5, Fluo-8 calcium fluorescence, ACh EC20; 0% = ACh EC20, 100% = maximal ACh | hit rate 0.4% among 360,000;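 active means activation above its plate's cutoff, the mean activation of sample wells plus 3 SD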
M4 antag: blocks acetylcholine activation of human M4 receptor. P08173. hit rate 0.73% among 360,000. inhibition, % at 3 µM. CHO-hM4 cells, ACh EC80, Fluo-8 calcium fluorescence;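 active means inhibition above its plate's cutoff, the mean inhibition of sample wells plus 3 SD, cut at about 27% in these data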;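 further: 0% = acetylcholine EC80 with DMSO and 100% = DMSO without agonist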
CHRM4 agonist: agonists of human muscarinic M4 receptor (CHRM4); CHO-K1 hM4/Gqi5, Fluo-8 calcium fluorescence; vehicle 0%, full acetylcholine response 100%; hit rate 0.14% among 360,000; activation, % at 3 µM;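 active means activation above the run mean over all test wells plus 3 SD, cut at about 32% in these data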;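 further: peak over basal fluorescence ratio per well then scaled between controls; 0% = DMSO wells and 100% = acetylcholine at EC100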
* = called active by the depositor. Rows were chosen to be rich in hits. Some 1.8% of all compounds tested hit in one or more screens of this group.

SMILES	M5 antag	M5 PAM	M5 ag	CHRM4 PAM	M4 antag	CHRM4 agonist
CC(NC(=O)/C=C/c1ccccc1)c1ccccc1 (stereo not given)	2	0	31*	9	-9	4
O=C(C1=C[C@@H](c2coc3ccccc3c2=O)C[C@@H](OCCCCO)O1)N1CCN(Cc2ccccc2)CC1	-2	-9	3	-1	-5	9
CC(C)n1c(C(F)(F)F)nc2cc(C(=O)N3CCCCC3)ccc21	11	0	1	-2	30*	1
CCOc1ccc(C(=O)C2CCN(C(=O)c3ccc([N+](=O)[O-])cc3)CC2)cc1	-1	-7	4	-7	10	11
O=C(COC(=O)/C=C/c1cccc(C(F)(F)F)c1)NC1CCCCCC1	0	8	1	18	-4	2
O=C(Nc1ccc(-n2ccc(C(F)(F)F)n2)cc1)Nc1cccc(Cl)c1	38*	-30	7	-50	27*	18
N#CC1=C(N)OC(c2ccccc2)=C(C#N)C1c1ccc2c(c1)OCO2 (stereo not given)	6	-13	2	4	4	3
CC(=O)c1c(C)[nH]c(C(=O)Nc2cccc(C(F)(F)F)c2)c1C	29*	-13	7	-14	10	20
CCN1CCN(CC(=O)N2c3ccccc3Sc3ccccc32)CC1	5	-19	-8	-15	31*	2
CCN1CCCC1CN(Cc1cc2c(C)cc(C)cc2[nH]c1=O)C(=O)NC1CCCCC1 (stereo not given)	-2	0	-6	-9	36*	0
COC(CN(C)C(=O)c1ccc(CS(=O)(=O)c2ccccc2C)o1)OC	1	-1	-5	5	1	2
CC(NC(=O)c1cc(COc2ccc3ncccc3c2)on1)c1ccc(F)cc1 (stereo not given)	36*	-31	-1	-33	21	22
Cc1cc2ccccc2n1CCNC(=O)c1ccc(Br)o1	27*	-11	0	-8	-4	2
O=C(CCN1CCCCCC1)c1ccccc1	-9	7	0	-1	0	0
O=C(O)c1ccccc1C(=O)NCc1ccc2c(c1)OCO2	7	-1	-5	3	8	0
CCOc1ccc(NC(=NCc2ccc3c(c2)OCO3)SC2CC(=O)N(c3ccccc3)C2=O)cc1 (stereo not given)	-2	4	-1	1	-4	0
CC1(C)NC(=O)N(CC(=O)OCC(=O)c2ccc(F)cc2)C1=O	-3	8	2	11	-8	2
CCCCSCCCNC(=S)Nc1ccccc1C	3	9	-2	-4	6	1
COc1ccccc1CCn1cnc(-c2ccc(Br)cc2)c1C(C)C	1	-6	-6	-7	10	-1
Cc1occc1C(=O)N/N=C/C=C/c1ccc(N(C)C)cc1	13	-1	-4	2	-3	1
Cc1noc(C)c1NC(=O)N(C)C[C@H]1Oc2c(NC(=O)Nc3ccc4c(c3)OCO4)cccc2C(=O)N([C@H](C)CO)C[C@@H]1C	-2	5	3	6	3	3
Cc1ccc(S(=O)(=O)NCCC(=O)Nc2ccncc2)cc1C	2	1	1	-2	4	2
CCN(CC(=O)Nc1c(F)cccc1F)C(=O)c1ccc(-n2cncn2)c([N+](=O)[O-])c1	0	1	4	-6	35*	0
CC1(C)CN(c2ccc(Br)cc2)C(=O)[C@H]1CC(=O)Nc1ccccc1	5	2	0	1	-7	5
CCOc1cc(-c2nc3ccccn3c2NCC2CCCO2)ccc1O (stereo not given)	24	-17	5	-25	30*	22
SMILES	M5 antag	M5 PAM	M5 ag	CHRM4 PAM	M4 antag	CHRM4 agonist
Cc1noc(C(=O)Nc2ccc(F)c(Cl)c2)c1Cl	19	-16	0	-21	95*	2
O=C(NCCCc1ccccc1)c1ccc(Br)o1	1	6	-4	31*	6	0
O=C(CCNC(=O)c1ccco1)NNC(=O)c1ccc(Br)cc1	-4	5	-4	23*	-7	1
Clc1cccc(Cl)c1/C=N/Nc1c(Cl)cncc1Cl	-15	28*	5	-1	4	0
CCN(CC)CCOC(=O)C1(c2ccccc2)CCOCC1	-5	-18	-11	0	2	0
CN(c1ccccc1)S(=O)(=O)c1cccc(NS(=O)(=O)c2cccc(C(=O)O)c2)c1	-9	23*	4	8	-7	-2
CCOc1ccc(N2CC(C(=O)Nc3ccc(S(=O)(=O)Nc4nccs4)cc3)CC2=O)cc1 (stereo not given)	7	2	-3	6	-8	2
CCn1c(=O)c(=O)[nH]c2cc(C(=O)NC3CC3)ccc21	3	-1	2	20	4	2
O=C1c2ccccc2C(Nc2cccnc2)N1Cc1ccccc1 (stereo not given)	5	-12	0	-15	29*	14
C=CCC1(CC=C)CCCN1C(=O)c1cc(COc2ccc(C)nc2)on1	51*	-15	3	-10	20	21
O=C(Nc1ccccc1OC(F)F)c1ccc(F)cc1	-16	24*	-1	12	-5	0
CC1CCCCC1N(C)C1CCN(C(=O)CNC(=O)/C=C/c2cccc(Cl)c2)CC1 (stereo not given)	2	5	-9	-9	6	0
COc1ccc(/C=C\C(=O)O[C@@H]2C(O)C(O[C@@H]3OC(C)[C@H](O[C@@H]4OCC(O[C@H]5O[C@H](CO)[C@@H](O)C(O)C5O)C(O)C4O)C(O)C3O)[C@H](OC(=O)[C@]34CCC(C)(C)C[C@@H]3C3=CCC5[C@@]6(C)CC(O)C(O[C@@H]7OC(CO)C(O)[C@H](O)[C@H]7O)[C@@](C)(C(=O)O)C6CC[C@@]5(C)[C@]3(CO)CC4)O[C@H]2C)cc1 (stereo not given in full)	48*	-27	50*	-14	79*	147*
COc1cc(OC)cc(C(=O)NC2CC(C)(C)NC(C)(C)C2)c1	0	-3	1	1	1	1
COc1cccc(CNC(=O)CN(C)S(=O)(=O)c2ccc3c(c2)n(C)c(=O)c(=O)n3C)c1	-6	-3	-4	-4	3	1
COc1cc(CC(=O)OCC(=O)NCCc2ccc(S(N)(=O)=O)cc2)cc(OC)c1OC	5	3	1	15	-10	1
O=C(N/N=C/c1ccc(OCc2ccc(F)cc2)cc1)c1ccccc1	-13	6	-2	20*	-7	2
CC(=O)OC[C@]12CC[C@H]3[C@@](C)(CC[C@H]4C(C)(C)CCC[C@]34C)[C@@H]1CC(C1=CC(=O)OC1O)O2 (stereo not given in full)	13	-2	1	-13	88*	2
